Results reported in ChEMBL document CHEMBL1140918, “Candidate selection and preclinical evaluation of N-tert-butyl isoquine (GSK369796), an affordable and effective 4-aminoquinoline antimalarial for the 21st century” (J Med Chem, 2009).
Calls of active or inactive are those of the source. No cut-off for these calls is given here.

What was measured:
[1] = system: Plasmodium falciparum; assay: Antimalarial activity against chloroquine-sensitive Plasmodium falciparum 3D7 in human erythrocytes after 48 hrs by [3H]hypoxanthine uptake; type: functional, organism-based
How it was run: (§1)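 P. falciparum grown in human erythrocytes in RPMI 1640 with 25 mM HEPES, 32 mM NaHCO3 and 10% human serum, gassed 3% O2/4% CO2/93% N2. Assay at 2% parasitemia, 0.5% hematocrit, drug stocks in DMSO diluted in medium, in triplicate. After 24 h at 37 °C, [3H]-hypoxanthine added and incubation continued 24 h. Scintillation counting; IC50 by probit interpolation of log dose-response, three independent experiments.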

[2] = system: Plasmodium falciparum; assay: Antimalarial activity against chloroquine-resistant Plasmodium falciparum K1 in human erythrocytes after 48 hrs by [3H]hypoxanthine uptake; type: functional, organism-based; how it was run: as §1
[3] = system: Heme; assay: Binding affinity to heme in DMSO assessed as equilibrium constant by UV-visible spectrophotometry; set-up: scale not given here
How it was run: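 Haem titrations were run in buffered 40% DMSO so that haem stays monomeric and aggregation and μ-oxo dimer formation are minimised. Binding data were fitted mathematically to two alternative binding-process models to pick the best fit.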

[4] = system: Plasmodium berghei; assay: Antimalarial activity as reduced parasitaemia against Plasmodium berghei ANKA infected CD1 mice (Mus musculus) after 4 days; type: functional; conditions: 96 h
How it was run: (§2)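 Standard Peters 4-day test in female age-matched CD1 mice, randomised into groups of 5. Mice were infected iv on day 0 with 6.4 × 10^6 or 10.0 × 10^6 parasites (P. berghei or P. yoelii) from infected donors. Peripheral-blood parasitaemia was read by flow cytometry at day 4 and compared with vehicle-treated groups. Doses ranged up to 40 mg/kg.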

[5] = system: Plasmodium yoelii; assay: Antimalarial activity as reduced parasitaemia against Plasmodium yoelii 17X infected CD1 mice (Mus musculus) after 4 days; type: functional; conditions: 96 h
[6] = system: Plasmodium yoelii; assay: Antimalarial activity as ED100 in peripheral blood against Plasmodium yoelii 17X infected CD1 mice (Mus musculus) after 4 days; type: functional
[7] = system: Plasmodium falciparum; assay: Antimalarial activity against chloroquine-sensitive Plasmodium falciparum HB3 in human erythrocytes after 48 hrs by [3H]hypoxanthine uptake; type: functional, organism-based; how it was run: as §1
[8] = system: Plasmodium yoelii; assay: Antimalarial activity as reduced parasitaemia at day 4 against Plasmodium yoelii 17X infected CD1 mice (Mus musculus) at 40 mg/kg; type: functional, organism-based; set-up: dose 40 mg/kg; how it was run: as §2
[9] = system: Heme; assay: Binding affinity to heme in 12 mM SDS surfactant assessed as equilibrium constant by UV-visible spectrophotometry
[10] = system: Heme; assay: Binding affinity to heme in 20 mM CTAB surfactant assessed as equilibrium constant by UV-visible spectrophotometry
[11] = system: Heme; assay: Binding affinity to heme in 20 mM SDS surfactant assessed as equilibrium constant by UV-visible spectrophotometry
[12] = system: Heme; assay: Binding affinity to heme in 1.2 mM TX-100 surfactant assessed as equilibrium constant by UV-visible spectrophotometry
[13] = system: Rhesus monkey; assay: Toxicity in monkey assessed as increase in QTc interval; type: organism-based, Macaca mulatta; conditions: in vivo
How it was run: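 Repeat-dose toxicity studies in monkeys, with QTc intervals and ECG rhythm monitored.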

[14] = system: Heme; assay: Binding affinity to heme in […] CTAB surfactant assessed as equilibrium constant by UV-visible spectrophotometry
[15] = system: Heme; assay: Binding affinity to heme in 5 mM CTAB surfactant assessed as equilibrium constant by UV-visible spectrophotometry
[16] = system: Heme; assay: Binding affinity to heme in 50 mM SDS surfactant assessed as equilibrium constant by UV-visible spectrophotometry
[17] = target: T1, Cytochrome P450 3A4 (Homo sapiens, UniProt P08684); assay: Inhibition of human recombinant CYP3A4 using phenyl-piperazinyl-methyl-benzyl-resofurin as substrate; type: ADME
T1 sequence (P08684 whole entry): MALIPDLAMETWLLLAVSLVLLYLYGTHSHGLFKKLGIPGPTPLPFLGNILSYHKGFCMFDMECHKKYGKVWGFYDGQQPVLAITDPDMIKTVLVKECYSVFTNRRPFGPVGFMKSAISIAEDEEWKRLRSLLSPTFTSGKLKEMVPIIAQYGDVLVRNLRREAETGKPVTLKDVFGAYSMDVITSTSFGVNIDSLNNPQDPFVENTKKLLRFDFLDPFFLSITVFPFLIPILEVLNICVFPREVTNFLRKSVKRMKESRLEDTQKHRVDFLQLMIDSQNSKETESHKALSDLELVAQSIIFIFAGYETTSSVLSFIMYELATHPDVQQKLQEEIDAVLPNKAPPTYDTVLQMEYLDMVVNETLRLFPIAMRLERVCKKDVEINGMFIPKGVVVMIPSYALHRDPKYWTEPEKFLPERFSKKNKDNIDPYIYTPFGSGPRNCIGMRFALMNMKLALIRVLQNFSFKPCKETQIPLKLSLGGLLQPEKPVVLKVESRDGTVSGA
How it was run: (§3)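 Concentration-dependent inhibition of major human cytochrome P450 isozymes (recombinant enzymes) was tested using fluorescent probe substrates. Mean IC50 values were reported.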

[18] = species: Mus musculus; assay: Protein binding in mouse; type: ADME, organism-based; conditions: in vivo
How it was run: (§4)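 Protein binding and blood-cell association were assessed in vitro in plasma or whole blood from preclinical species and humans.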

[19] = target: Voltage-gated inwardly rectifying potassium channel KCNH2 (Homo sapiens, UniProt Q12809); assay: Inhibition of human cloned ERG
Voltage-gated inwardly rectifying potassium channel KCNH2, sequence (Q12809 whole entry): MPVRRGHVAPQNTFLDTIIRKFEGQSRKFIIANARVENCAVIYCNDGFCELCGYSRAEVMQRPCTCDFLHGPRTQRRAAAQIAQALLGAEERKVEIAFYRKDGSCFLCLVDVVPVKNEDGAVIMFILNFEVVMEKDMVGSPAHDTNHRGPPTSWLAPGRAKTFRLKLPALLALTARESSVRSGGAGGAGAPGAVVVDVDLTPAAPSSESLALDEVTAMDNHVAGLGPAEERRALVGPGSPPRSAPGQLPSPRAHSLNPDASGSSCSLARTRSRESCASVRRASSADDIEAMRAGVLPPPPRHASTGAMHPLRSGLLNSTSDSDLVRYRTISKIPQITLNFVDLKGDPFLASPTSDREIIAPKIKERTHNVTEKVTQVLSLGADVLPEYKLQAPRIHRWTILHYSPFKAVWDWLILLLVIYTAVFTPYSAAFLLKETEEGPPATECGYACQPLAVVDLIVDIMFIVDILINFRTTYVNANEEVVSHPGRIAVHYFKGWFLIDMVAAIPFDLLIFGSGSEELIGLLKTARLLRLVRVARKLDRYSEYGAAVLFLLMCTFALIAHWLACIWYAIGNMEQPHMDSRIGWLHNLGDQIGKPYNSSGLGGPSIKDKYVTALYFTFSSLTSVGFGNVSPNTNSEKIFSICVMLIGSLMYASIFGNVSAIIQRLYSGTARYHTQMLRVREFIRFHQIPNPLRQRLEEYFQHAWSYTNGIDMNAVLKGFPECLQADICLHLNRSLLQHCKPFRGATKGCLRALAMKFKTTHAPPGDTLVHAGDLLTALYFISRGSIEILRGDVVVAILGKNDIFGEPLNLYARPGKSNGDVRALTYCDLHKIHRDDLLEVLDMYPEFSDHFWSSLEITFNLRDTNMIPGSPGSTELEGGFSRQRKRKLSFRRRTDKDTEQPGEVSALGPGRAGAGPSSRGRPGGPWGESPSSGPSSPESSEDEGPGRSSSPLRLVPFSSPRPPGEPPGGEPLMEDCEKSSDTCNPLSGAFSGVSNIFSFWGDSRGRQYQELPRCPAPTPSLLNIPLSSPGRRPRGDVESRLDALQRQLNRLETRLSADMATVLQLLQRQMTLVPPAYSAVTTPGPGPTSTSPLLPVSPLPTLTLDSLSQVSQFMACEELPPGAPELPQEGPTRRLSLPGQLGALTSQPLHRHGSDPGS

[20] = species: Homo sapiens; assay: Protein binding in human; type: ADME, organism-based; conditions: in vivo; how it was run: as §4
[21] = target: T1, Cytochrome P450 3A4; assay: Inhibition of human recombinant CYP3A4 using […] as substrate; type: ADME
[22] = target: T2, Cytochrome P450 2C8 (Homo sapiens, UniProt P10632); assay: Inhibition of human recombinant CYP2C8; type: ADME; how it was run: as §3
T2 sequence (P10632 whole entry): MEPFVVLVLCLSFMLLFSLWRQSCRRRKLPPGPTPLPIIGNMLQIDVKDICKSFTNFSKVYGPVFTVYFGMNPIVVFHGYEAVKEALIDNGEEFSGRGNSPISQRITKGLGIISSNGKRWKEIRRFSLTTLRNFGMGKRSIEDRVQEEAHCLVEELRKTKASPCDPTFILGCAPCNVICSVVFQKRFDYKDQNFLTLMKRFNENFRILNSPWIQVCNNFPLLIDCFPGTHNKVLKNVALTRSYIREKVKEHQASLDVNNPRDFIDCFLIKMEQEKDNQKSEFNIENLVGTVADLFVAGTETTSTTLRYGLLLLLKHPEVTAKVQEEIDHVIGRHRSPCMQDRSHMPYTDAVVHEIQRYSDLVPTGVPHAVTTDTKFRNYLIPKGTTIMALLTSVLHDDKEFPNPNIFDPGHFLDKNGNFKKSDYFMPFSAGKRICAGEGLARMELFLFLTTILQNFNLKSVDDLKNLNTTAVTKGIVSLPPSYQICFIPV

[23] = target: Cytochrome P450 2C19 (Homo sapiens, UniProt P33261); assay: Inhibition of human recombinant CYP2C19; type: ADME; how it was run: as §3
Cytochrome P450 2C19, sequence (P33261 whole entry): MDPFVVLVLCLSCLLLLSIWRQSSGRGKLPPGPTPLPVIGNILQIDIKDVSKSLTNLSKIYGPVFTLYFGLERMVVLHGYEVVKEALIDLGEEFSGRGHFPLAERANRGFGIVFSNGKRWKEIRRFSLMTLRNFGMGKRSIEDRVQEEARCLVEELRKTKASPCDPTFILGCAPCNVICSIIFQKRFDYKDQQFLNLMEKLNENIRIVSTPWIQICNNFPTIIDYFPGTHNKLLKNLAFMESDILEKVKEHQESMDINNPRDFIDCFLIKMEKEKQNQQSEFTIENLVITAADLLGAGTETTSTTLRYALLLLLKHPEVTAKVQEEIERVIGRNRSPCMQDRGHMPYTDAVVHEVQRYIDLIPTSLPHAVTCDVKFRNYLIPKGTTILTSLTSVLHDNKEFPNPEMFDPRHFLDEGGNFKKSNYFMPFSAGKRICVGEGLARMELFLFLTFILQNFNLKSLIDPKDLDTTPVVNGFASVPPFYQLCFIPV

[24] = target: T3, Cytochrome P450 1A2 (Homo sapiens, UniProt P05177); assay: Inhibition of human recombinant CYP1A2; type: ADME; how it was run: as §3
T3 sequence (P05177 whole entry): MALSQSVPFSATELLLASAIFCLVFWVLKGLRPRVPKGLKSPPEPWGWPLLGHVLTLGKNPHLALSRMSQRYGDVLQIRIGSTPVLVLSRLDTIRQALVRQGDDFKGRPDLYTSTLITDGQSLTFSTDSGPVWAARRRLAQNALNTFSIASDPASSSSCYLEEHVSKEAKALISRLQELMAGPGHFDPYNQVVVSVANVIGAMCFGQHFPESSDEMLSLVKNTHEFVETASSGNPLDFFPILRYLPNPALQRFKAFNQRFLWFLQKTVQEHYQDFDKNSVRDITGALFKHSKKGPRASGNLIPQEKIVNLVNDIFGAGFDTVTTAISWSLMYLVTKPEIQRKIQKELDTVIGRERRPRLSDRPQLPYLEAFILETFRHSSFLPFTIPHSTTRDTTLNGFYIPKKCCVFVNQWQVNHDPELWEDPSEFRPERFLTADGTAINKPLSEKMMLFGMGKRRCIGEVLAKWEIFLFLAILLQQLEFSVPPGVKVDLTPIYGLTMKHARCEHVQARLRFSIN

[25] = Clearance in iv and orally dosed monkey blood; type: ADME, organism-based, Macaca mulatta; conditions: rhesus monkey, whole blood
How it was run: (§5)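 Single intravenous and oral doses were given to the mouse, rat, dog and/or monkey. Drug was measured in blood to derive blood clearance, elimination half-life and % oral bioavailability.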

[26] = Clearance in iv and orally dosed dog blood; type: ADME, organism-based, Canis lupus familiaris; conditions: whole blood; how it was run: as §5
[27] = target: Cytochrome P450 2C9 (Homo sapiens, UniProt P11712); assay: Inhibition of human recombinant CYP2C9; type: ADME; how it was run: as §3
Cytochrome P450 2C9, sequence (P11712 whole entry): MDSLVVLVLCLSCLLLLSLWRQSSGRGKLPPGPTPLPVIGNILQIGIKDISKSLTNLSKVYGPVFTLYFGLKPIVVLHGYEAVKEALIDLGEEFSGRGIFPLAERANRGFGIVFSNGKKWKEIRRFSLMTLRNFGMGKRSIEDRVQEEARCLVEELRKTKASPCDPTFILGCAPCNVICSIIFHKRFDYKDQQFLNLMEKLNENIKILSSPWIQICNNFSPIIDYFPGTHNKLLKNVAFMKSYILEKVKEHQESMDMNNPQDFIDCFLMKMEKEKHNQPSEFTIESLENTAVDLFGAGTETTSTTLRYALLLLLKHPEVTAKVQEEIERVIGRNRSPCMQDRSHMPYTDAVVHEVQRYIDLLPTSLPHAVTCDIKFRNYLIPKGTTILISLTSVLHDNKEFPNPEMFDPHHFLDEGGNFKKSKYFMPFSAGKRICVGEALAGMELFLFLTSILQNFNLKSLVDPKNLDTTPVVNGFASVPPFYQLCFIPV

[28] = target: Cytochrome P450 2D6 (Homo sapiens, UniProt P10635); assay: Inhibition of human recombinant CYP2D6; type: ADME; how it was run: as §3
Cytochrome P450 2D6, sequence (P10635 whole entry): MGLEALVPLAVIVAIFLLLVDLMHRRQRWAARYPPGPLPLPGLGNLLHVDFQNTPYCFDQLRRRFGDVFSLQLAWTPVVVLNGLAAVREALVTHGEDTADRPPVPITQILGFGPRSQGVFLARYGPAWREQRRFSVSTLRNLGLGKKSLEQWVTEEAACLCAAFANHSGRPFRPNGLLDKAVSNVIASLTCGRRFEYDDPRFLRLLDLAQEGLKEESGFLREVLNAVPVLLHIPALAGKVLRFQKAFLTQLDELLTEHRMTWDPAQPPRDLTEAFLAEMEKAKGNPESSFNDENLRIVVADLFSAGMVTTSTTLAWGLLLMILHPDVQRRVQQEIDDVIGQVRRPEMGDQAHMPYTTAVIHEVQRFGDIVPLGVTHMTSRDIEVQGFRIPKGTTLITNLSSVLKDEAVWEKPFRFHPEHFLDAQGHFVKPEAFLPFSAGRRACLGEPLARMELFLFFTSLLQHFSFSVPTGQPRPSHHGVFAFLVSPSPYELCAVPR

[29] = Oral bioavailability in monkey; type: ADME, organism-based, Macaca mulatta; conditions: rhesus monkey, in vivo; how it was run: as §5
[30] = Oral bioavailability in dog; type: ADME, organism-based, Canis lupus familiaris; conditions: in vivo; how it was run: as §5
[31] = system: Plasmodium yoelii; assay: Antimalarial activity as ED100 in peripheral blood at day 23 against Plasmodium yoelii 17X infected CD1 mice (Mus musculus); type: functional
[32] = Clearance in iv and orally dosed rat blood; type: ADME, organism-based; conditions: whole blood; how it was run: as §5
[33] = Oral bioavailability in rat; type: ADME, organism-based; conditions: in vivo; how it was run: as §5
[34] = Elimination half life in orally dosed monkey; type: ADME, organism-based, Macaca mulatta; conditions: rhesus monkey, in vivo, po; read-out: beta t1/2 (converted); how it was run: as §5
[35] = Oral bioavailability in mouse; type: ADME, organism-based; conditions: in vivo; how it was run: as §5
[36] = Elimination half life in orally dosed mouse; type: ADME, organism-based; conditions: in vivo, po, read-out: beta t1/2 (converted); how it was run: as §5
[37] = Ratio of drug level in blood to plasma in human; type: ADME, cell-free; conditions: read-out: BPR
How it was run: (§6)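 Red blood cell association measured in vitro in whole blood from the species named, alongside plasma protein binding. Read-out is the ratio of drug concentration in whole blood to that in plasma.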

[38] = Ratio of drug level in blood to plasma in dog; type: ADME, cell-free, Canis lupus familiaris; conditions: read-out: BPR; how it was run: as §6
[39] = Clearance in iv and orally dosed mouse blood; type: ADME, organism-based; conditions: whole blood; how it was run: as §5

SMILES: CCN(CC)Cc1cc(Nc2ccnc3cc(Cl)ccc23)ccc1O.Cl
- IC50 [1]: 0.0112 µM
- IC50 [2]: 0.0155 µM
- Activity [3]: 4.4
- ED50 [4]: 2.1 mg/kg
- ED90 [4]: 3.2 mg/kg
- ED50 [5]: 2.6 mg/kg
- ED90 [5]: 3.7 mg/kg
- Activity [6]: >40 mg/kg
- IC50 [7]: 0.0096 µM

SMILES: C=C[C@H]1CN2CC[C@H]1C[C@H]2[C@H](O)c1ccnc2ccc(OC)cc12
- Activity [3]: 4.4

SMILES: CC(C)(C)NCc1cc(Nc2ccnc3cc(Cl)ccc23)ccc1F
- Activity [8]: inactive

SMILES: OC(c1cc(C(F)(F)F)nc2c(C(F)(F)F)cccc12)C1CCCCN1 (stereo not given)
- Activity [3]: 3.84

SMILES: c1ccncc1
- Activity [9]: 2.24

SMILES: CCN(CC)CCCC(C)Nc1ccnc2cc(Cl)ccc12 (stereo not given) [CHLOROQUINE]
- Activity [10]: 4.7
- Activity [11]: 4.4
- Activity [12]: 6.23
- Activity [3]: 5.3
- Activity [13]: Toxic
- ED50 [5]: 3.3 mg/kg
- ED90 [5]: 4.4 mg/kg
- Activity [6]: >40 mg/kg
- Activity [14]: 4
- Activity [15]: 4.69
- Activity [16]: 3.8

SMILES: CCNCc1cc(Nc2ccnc3cc(Cl)ccc23)ccc1O [DESETHYL AMODIAQUINE]
- IC50 [17]: > 100 µM
- Activity [18]: 74%
- IC50 [19]: 9.5 µM
- Activity [8]: inactive
- Activity [20]: 86%

SMILES: CCNCc1ccc(Nc2ccnc3cc(Cl)ccc23)cc1O [DESETHYL ISOQUINE]
- IC50 ([21]; read-out: IC50): > 100 µM
- IC50 [17]: ≥ 55 µM
- IC50 [22]: 23 µM
- IC50 [1]: 0.0092 µM
- IC50 [2]: 0.0176 µM
- IC50 [23]: 62 µM
- IC50 [24]: 8 µM
- ED50 [4]: 5.3 mg/kg
- ED90 [4]: 7.3 mg/kg
- clearance [25]: 49 mL/min/kg
- clearance [26]: 12 mL/min/kg
- IC50 [7]: 0.0142 µM
- IC50 [27]: > 100 µM
- IC50 [28]: 3.4 µM
- bioavailability [29]: 40%

SMILES: CC(C)(C)NCc1ccc(Nc2ccnc3cc(Cl)ccc23)cc1O [GSK-369796]
- IC50 [21]: Active
- bioavailability [30]: 68%
- IC50 [17]: > 100 µM
- IC50 [22]: 23 µM
- Activity [31]: 20 mg/kg
- clearance [32]: 26 mL/min/kg
- Activity [18]: 93%
- bioavailability [33]: 89%
- IC50 [1]: 0.0112 µM
- IC50 [2]: 0.0132 µM
- IC50 [23]: 24 µM
- half-life [34]: 11 h
- Activity [3]: 5.23
- IC50 [24]: 29 µM
- ED50 [4]: 2.8 mg/kg
- ED90 [4]: 4.7 mg/kg
- clearance [25]: 14.5 mL/min/kg
- ED50 [5]: 3.8 mg/kg
- ED90 [5]: 5.4 mg/kg
- clearance [26]: 6.3 mL/min/kg
- IC50 [19]: 7.5 µM
- bioavailability [35]: 100%
- half-life [36]: 3 h
- blood plasma ratio [37]: 1.2
- IC50 [7]: 0.0126 µM
- IC50 [27]: ≥ 90 µM
- blood plasma ratio [38]: 15
- Activity [20]: 88%
- IC50 [28]: 3 µM
- bioavailability [29]: 100%
- clearance [39]: 17 mL/min/kg

SMILES: CCCCN(CCCC)CCC(O)c1cc2c(Cl)cc(Cl)cc2c2cc(C(F)(F)F)ccc12 (stereo not given) [HALOFANTRINE]
- Activity [13]: Toxic

SMILES: CCN(CC)Cc1ccc(Nc2ccnc3cc(Cl)ccc23)cc1O [ISOQUINE]
- IC50 [21]: Active
- IC50 [1]: 0.0116 µM
- IC50 [2]: 0.0176 µM
- ED50 [4]: 3.7 mg/kg
- ED90 [4]: 5.3 mg/kg
- clearance [26]: 151 mL/min/kg
- IC50 [19]: 3.9 µM
- Activity [8]: inactive
- IC50 [7]: 0.0126 µM
